The source of these data is ChEMBL document CHEMBL3272070, “Cycloalkanoindoles. 1. Syntheses and antiinflammatory actions of some acidic tetrahydrocarbazoles, cyclopentindoles, and cycloheptindoles” (J Med Chem, 1976).

Data set [1] has as its system Rattus norvegicus. Put plainly: Chronic antiinflammatory activity against adjuvant-induced arthritis in po dosed rat assessed as decrease in volume of paw administered for 9 days starting 14 days after adjuvant injection and continued until day 22 by therapeutic test. The data set is classed as functional. In a few lines:
(§1)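 Adjuvant arthritis was induced in groups of six rats by injecting Mycobacterium butyricum in mineral oil into the left hind foot pad. Oral dosing ran from day 14 to day 22 (nine doses). Injected-paw volume was measured by mercury displacement, and a decrease of ≥0.5 ml counted as a therapeutic effect. ED50 was derived by probit analysis of responder counts. The maximum screening dose was 100 mg/kg.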

Data set [2] deals with Rattus norvegicus. Put plainly: Ulcerogenicity in po dosed 24-hrs starved Charles-River rat assessed as lesions on stomach administered as single dose measured after 18 hrs. The data set is classed as toxicity, organism-based. As to conditions: in vivo. In a few lines: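 Male Charles River rats were starved 24 h and given a single oral dose. After 18 h they were killed by ether inhalation and their stomachs examined for lesions (erosion or ulcer). UD50, the dose producing lesions in 50% of rats, was derived by probit analysis.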

The species named for data set [3] is Rattus norvegicus. Put plainly: Ratio of ED50 for ulcerogenicity in 24-hrs starved Charles-River rat to ED50 for chronic antiinflammatory activity against adjuvant-induced arthritis in rat. In a few lines: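 Ratio of ulcerogenic UD50 to therapeutic ED50. UD50: single oral dose in 24 h-starved male Charles River rats, stomach lesions scored at 18 h. Therapeutic ED50: adjuvant-arthritic rats dosed orally days 14–22, with a ≥0.5 ml decrease in paw volume as the response. Both values were derived by probit analysis.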

Data set [4] has as its system Rattus norvegicus. Put plainly: Acute antiinflammatory activity in po dosed rat assessed as inhibition of carrageenan-induced paw edema. It counts as functional. Background: In the carrageenan paw model, swelling and tenderness develop within hours.
Data set [5] concerns Rattus norvegicus. The data set is described as follows: Chronic antiinflammatory activity against adjuvant-induced arthritis in rat assessed as decrease in volume of paw at 25 mg/kg, po administered for 9 days starting 14 days after adjuvant injection and continued until day 22 by therapeutic test. It counts as functional, organism-based. Also noted: dose 25 mg/kg. In a few lines:
as §1

Data set [6] relates to Rattus norvegicus. Put plainly: Chronic antiinflammatory activity against adjuvant-induced arthritis in rat assessed as decrease in volume of paw at 10 mg/kg, po administered for 9 days starting 14 days after adjuvant injection and continued until day 22 by therapeutic test. The data set is classed as functional, organism-based. Also on record: dose 10 mg/kg. In a few lines: as §1

The test system of data set [7] is Rattus norvegicus. Put plainly: Chronic antiinflammatory activity against adjuvant-induced arthritis in rat assessed as decrease in volume of paw at 100 mg/kg, po administered for 9 days starting 14 days after adjuvant injection and continued until day 22 by therapeutic test. Also noted: dose 100 mg/kg. The data set is classed as functional, organism-based. In a few lines: as §1

Data set [8] relates to Rattus norvegicus. The data set is described as follows: Ratio of ED50 for acute antiinflammatory activity against carrageenan-induced paw edema in rat to ED50 for chronic antiinflammatory activity against adjuvant-induced arthritis in rat.

For orientation: ED50 means the midpoint of the dose-response relation.

The source made the active and inactive calls. No cut-off for these calls is given here.

With `CCc1cccc2c3c([nH]c12)C(CC)(CC(=O)O)CCCC3` (stereo not drawn), the ED50 in data set [1] is > 50 mg/kg.

With `CCc1cccc2c3c([nH]c12)C(C)(CC(=O)O)CC3` (stereo not drawn), the ED50 in data set [1] was > 50 mg/kg.

As to `CCCC1(CC(=O)O)OCCc2c1[nH]c1ccccc21` (stereo not drawn) [PRODOLIC ACID], the figures for the median effective dose (ED50) in data set [1], in data set [2] and in data set [4] were 9 mg/kg, 678 mg/kg and 89.9 mg/kg, respectively. In data set [3], the “Ratio ED50” value was found to be 75.

With `CCC1(CC(=O)O)CCCc2c1[nH]c1c(C(C)C)cccc21` (stereo not drawn), the ED50 in data set [1] was 5.4 mg/kg.

Consider `CCC1(CC(=O)O)CCCc2c1[nH]c1ccc(OC)cc21` (stereo not drawn), for which, in data set [5], the result was inactive.

For `CCc1cccc2c3c([nH]c12)C(C)(CC(=O)O)CCCC3` (stereo not drawn), the result in data set [6] was inactive.

Regarding `O=C(O)C1CCc2c([nH]c3ccc(Cl)cc23)C1` (stereo not drawn), the 50% effective dose (ED50) came to 21.3 mg/kg in data set [1] and 10.2 mg/kg in data set [4].

In the case of `CCc1cccc2c3c([nH]c12)C(CC)(CC(=O)O)CC3` (stereo not drawn), the ED50 in data set [1] amounted to 6.2 mg/kg.

For `O=C(O)C1CCc2c([nH]c3ccccc23)C1` (stereo not drawn), the outcome in data set [7] was inactive.

With `COc1ccc2c(c1)c(CC(=O)O)c(C)n2C(=O)c1ccc(Cl)cc1` [INDOMETHACIN], the ED50 in data set [1] worked out at 0.2 mg/kg.

For `CCc1cccc2c3c([nH]c12)C(CC)(CC(=O)O)CCC3` (stereo not drawn), the ED50 in data set [1] amounted to 1.9 mg/kg.

Take `COc1ccc2[nH]c3c(c2c1)CCC(C(=O)O)C3` (stereo not drawn): the ED50 in data set [1] turned out to be 20 mg/kg; in data set [4], 12.7 mg/kg.

Consider `CCCCC1C(=O)N(c2ccccc2)N(c2ccccc2)C1=O` [PHENYLBUTAZONE], for which the results for the ED50 in data set [1] and in data set [2] were 5.4 mg/kg and 100 mg/kg, respectively.

In the case of `COc1ccc2cc([C@H](C)C(=O)O)ccc2c1` [NAPROXEN], the ED50 in data set [1] turned out to be 2.1 mg/kg; in data set [2], 28 mg/kg. Moreover, the “Ratio ED50” value in data set [3] was 13.

Turning to `O=C(O)CC1CCCc2c1[nH]c1ccccc21` (stereo not drawn), in data set [7], the outcome was inactive.

In the case of `CCCCc1cccc2c3c([nH]c12)C(CC)(CC(=O)O)CCC3` (stereo not drawn), the ED50 in data set [1] turned out to be 4.2 mg/kg.

On to `CCC1(CC(=O)O)CCc2c1[nH]c1ccccc21` (stereo not drawn), for which the median effective dose (ED50) in data set [1] came to 100 mg/kg.

For the molecule `CCCC1(CC(=O)O)CCCc2c1[nH]c1ccccc21` (stereo not drawn), the ED50 in data set [1] was 20 mg/kg.

For the molecule `CC1(CC(=O)O)CCc2c1[nH]c1ccccc21` (stereo not drawn), in data set [5], the outcome was inactive.

In the case of `CCCc1cccc2c3c([nH]c12)C(CC)(CC(=O)O)CCC3` (stereo not drawn), the Ratio in data set [8] came out at 10. Besides, the values for the median effective dose (ED50) in data set [1], in data set [2] and in data set [4] were 1.1 mg/kg, 24 mg/kg and 10.5 mg/kg, respectively. Besides, the “Ratio ED50” value in data set [3] came to 24.

Turning to `CCC1(CC(=O)O)CCCc2c1[nH]c1ccccc21` (stereo not drawn), the median effective dose (ED50) in data set [1] stood at 3.3 mg/kg.

Regarding `CC1(CC(=O)O)CCCc2c1[nH]c1ccccc21` (stereo not drawn), the outcome in data set [7] was inactive.

In the case of `CCc1cccc2c3c([nH]c12)C(CC)(CC(=O)O)OCC3` (stereo not drawn) [ETODOLAC], the ED50 was found to be 0.7 mg/kg in data set [1], 60 mg/kg in data set [2] and 10.2 mg/kg in data set [4]. In addition, the “Ratio ED50” value in data set [3] came out at 85.
